Test results taken from ChEMBL document CHEMBL4842367, “Strategies toward Discovery of Potent and Orally Bioavailable Proteolysis Targeting Chimera Degraders of Androgen Receptor for the Treatment of Prostate Cancer” (J Med Chem, 2021).

Tests used:
[1] = molecular target: T1, Protein cereblon/Androgen receptor (Homo sapiens, UniProt P10275+Q96SW2); assay: Protac activity at CRBN/AR in human VCaP cells assessed as induction of AR degradation at 0.001 uM measured after 24 hrs by western blot analysis relative to control; type: cell-based
T1 sequence (P10275 whole entry, looked up): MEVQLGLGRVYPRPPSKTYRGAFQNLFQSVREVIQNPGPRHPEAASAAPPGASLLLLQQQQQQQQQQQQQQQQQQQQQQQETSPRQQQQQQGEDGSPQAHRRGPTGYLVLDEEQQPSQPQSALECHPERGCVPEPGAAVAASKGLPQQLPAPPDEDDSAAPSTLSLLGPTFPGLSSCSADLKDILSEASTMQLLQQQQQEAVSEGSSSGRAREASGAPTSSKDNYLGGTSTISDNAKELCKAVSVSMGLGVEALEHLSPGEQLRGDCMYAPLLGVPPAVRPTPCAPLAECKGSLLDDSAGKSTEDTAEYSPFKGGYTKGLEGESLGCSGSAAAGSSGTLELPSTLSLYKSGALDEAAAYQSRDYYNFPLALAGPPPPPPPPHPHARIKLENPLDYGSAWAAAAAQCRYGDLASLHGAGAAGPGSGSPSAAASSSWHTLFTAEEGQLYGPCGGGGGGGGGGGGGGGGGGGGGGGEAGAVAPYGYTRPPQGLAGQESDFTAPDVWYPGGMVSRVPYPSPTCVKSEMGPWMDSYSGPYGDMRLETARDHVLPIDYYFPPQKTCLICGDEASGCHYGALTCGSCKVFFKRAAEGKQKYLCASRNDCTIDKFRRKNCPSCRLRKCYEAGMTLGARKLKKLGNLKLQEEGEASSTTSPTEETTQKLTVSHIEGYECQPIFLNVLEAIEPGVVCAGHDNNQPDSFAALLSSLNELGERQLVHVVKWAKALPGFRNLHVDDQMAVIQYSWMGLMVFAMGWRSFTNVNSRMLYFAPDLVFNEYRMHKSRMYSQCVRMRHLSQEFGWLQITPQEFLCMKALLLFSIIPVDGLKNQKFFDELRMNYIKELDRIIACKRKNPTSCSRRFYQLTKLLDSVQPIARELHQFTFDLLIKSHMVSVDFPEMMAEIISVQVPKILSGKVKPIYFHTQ
T1 sequence (Q96SW2 whole entry, looked up): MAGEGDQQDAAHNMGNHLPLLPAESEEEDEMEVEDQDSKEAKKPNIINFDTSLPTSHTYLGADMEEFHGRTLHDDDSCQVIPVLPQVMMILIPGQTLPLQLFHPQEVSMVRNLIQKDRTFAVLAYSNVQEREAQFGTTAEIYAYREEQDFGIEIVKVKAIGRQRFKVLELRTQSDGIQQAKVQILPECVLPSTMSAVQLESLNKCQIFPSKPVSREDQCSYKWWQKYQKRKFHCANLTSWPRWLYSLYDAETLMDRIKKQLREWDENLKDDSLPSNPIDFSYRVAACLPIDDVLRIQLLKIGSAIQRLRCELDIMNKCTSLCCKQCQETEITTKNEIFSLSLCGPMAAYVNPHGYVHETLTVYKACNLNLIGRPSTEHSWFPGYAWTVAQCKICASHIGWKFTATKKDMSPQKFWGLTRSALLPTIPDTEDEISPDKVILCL

[2] = molecular target: T1, Protein cereblon/Androgen receptor; assay: Protac activity at CRBN/AR in human VCAP cells assessed as induction of AR degradation at 1 uM by western blot analysis relative to control; type: cell-based; details: time 24.0 hrs
[3] = molecular target: T1, Protein cereblon/Androgen receptor; assay: Protac activity at CRBN/AR in human VCaP cells assessed as induction of AR degradation at 0.1 uM measured after 24 hrs by western blot analysis relative to control; type: cell-based
[4] = molecular target: T1, Protein cereblon/Androgen receptor; assay: Protac activity at CRBN/AR in human VCaP cells assessed as induction of AR degradation at 0.01 uM measured after 24 hrs by western blot analysis relative to control; type: cell-based
Outline: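 VCaP cells treated 24 h at 1, 10, 100 and 1000 nM; lysed in RIPA with protease/phosphatase inhibitors, run on 4–12% SDS-PAGE, blotted to PVDF. AR bands background-subtracted and normalized to loading control; degradation relative to DMSO, average of three independent experiments.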

[5] = Plasma concentration in CB17 SCID mouse at 10 mg/kg, po measured after 1 hr by LC-MS/MS analysis; type: ADME, organism-based
Outline: (§1)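 Single oral gavage at 10 mg/kg in 100% PEG200 to non-tumor-bearing male mice; three mice per time point, blood collected at 1, 3 and 6 h, plasma obtained by centrifugation and measured by LC–MS/MS; reported as mean ± SD.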

[6] = Plasma concentration in CB17 SCID mouse at 10 mg/kg, po measured after 3 hr by LC-MS/MS analysis; type: ADME, organism-based; outline: as §1
[7] = Plasma concentration in CB17 SCID mouse at 10 mg/kg, po measured after 6 hr by LC-MS/MS analysis; type: ADME, organism-based; outline: as §1

| Compound | Activity [1] | Activity [2] | Activity [3] | Activity [4] | concentration at 1 h [5] | concentration at 3 h [6] | concentration at 6 h [7] |
| --- | --- | --- | --- | --- | --- | --- | --- |
| CC1(C)[C@H](NC(=O)c2ccc(NCCCCCCCNc3ccc4c(c3)C(=O)N(C3CCC(=O)NC3=O)C4=O)cc2)C(C)(C)[C@H]1Oc1ccc(C#N)c(Cl)c1 (stereo partly drawn) | 28% | 62% | 79% | 58% |  |  |  |
| CC1(C)[C@H](NC(=O)c2ccc(N3CCN(CC4CC5(CCN(c6ccc7c(c6)C(=O)N(C6CCC(=O)NC6=O)C7=O)C5)C4)CC3)cc2)C(C)(C)[C@H]1Oc1ccc(C#N)c(Cl)c1 (stereo partly drawn) | 16% | 51% | 71% | 56% |  |  |  |
| CC1(C)[C@H](NC(=O)c2ccc(N3CCN(CCNc4cccc5c4C(=O)N(C4CCC(=O)NC4=O)C5=O)CC3)cc2)C(C)(C)[C@H]1Oc1ccc(C#N)c(Cl)c1 (stereo partly drawn) | < 5% | 32% | 41% | 23% |  |  |  |
| CC1(C)[C@H](NC(=O)c2ccc(N3CCC4(CCC(Nc5ccc6c(c5)C(=O)N(C5CCC(=O)NC5=O)C6=O)CC4)CC3)cc2)C(C)(C)[C@H]1Oc1ccc(C#N)c(Cl)c1 (stereo partly drawn) | 13% | 57% | 38% | 30% |  |  |  |
| CC1(C)[C@H](NC(=O)c2ccc(N3CCN(CC4CC5(C4)CN(c4ccc6c(c4)C(=O)N(C4CCC(=O)NC4=O)C6=O)C5)CC3)cc2)C(C)(C)[C@H]1Oc1ccc(C#N)c(Cl)c1 (stereo partly drawn) | 30% | 95% | 97% | 82% |  |  |  |
| CC1(C)[C@H](NC(=O)c2ccc(NCCCCCNc3ccc4c(c3)C(=O)N(C3CCC(=O)NC3=O)C4=O)cc2)C(C)(C)[C@H]1Oc1ccc(C#N)c(Cl)c1 (stereo partly drawn) | 49% | 97% | 89% | 84% | 111 ng/mL | 55.9 ng/mL | 2.9 ng/mL |
| CC1(C)[C@H](NC(=O)c2ccc(C(=O)N3CCN(CC4CN(c5ccc6c(c5)C(=O)N(C5CCC(=O)NC5=O)C6=O)C4)CC3)cc2)C(C)(C)[C@H]1Oc1ccc(C#N)c(Cl)c1 (stereo partly drawn) | 65% | 79% | 96% | 92% |  |  |  |
| CC1(C)[C@H](NC(=O)c2ccc(C(=O)N3CCN(CC4CCN(c5ccc6c(c5)C(=O)N(C5CCC(=O)NC5=O)C6=O)CC4)CC3)cc2)C(C)(C)[C@H]1Oc1ccc(C#N)c(Cl)c1 (stereo partly drawn) | 76% | […] |  |  |  |  |  |
| CC1(C)[C@H](NC(=O)c2ccc(N3CCN(C4CCC5(CC4)CCN(c4ccc6c(c4)C(=O)N(C4CCC(=O)NC4=O)C6=O)CC5)CC3)cc2)C(C)(C)[C@H]1Oc1ccc(C#N)c(Cl)c1 (stereo partly drawn) | 14% | 80% | 67% | 38% |  |  |  |
| CC1(C)[C@H](NC(=O)c2ccc(N3CCN(C4CC5(C4)CN(c4ccc6c(c4)C(=O)N(C4CCC(=O)NC4=O)C6=O)C5)CC3)cc2)C(C)(C)[C@H]1Oc1ccc(C#N)c(Cl)c1 (stereo partly drawn) | 37% | 88% | 93% | 78% |  |  |  |
| CC1(C)[C@H](NC(=O)c2ccc(N3CCN(CC4CCN(c5ccc6c(c5)C(=O)N(C5CCC(=O)NC5=O)C6=O)CC4)CC3)cc2)C(C)(C)[C@H]1Oc1ccc(C#N)c(F)c1 (stereo partly drawn) | < 5% | 80% | 75% | 15% |  |  |  |
| CC1(C)[C@H](NC(=O)c2ccc(N3CCN(CCCNc4cccc5c4C(=O)N(C4CCC(=O)NC4=O)C5=O)CC3)cc2)C(C)(C)[C@H]1Oc1ccc(C#N)c(Cl)c1 (stereo partly drawn) | < 5% | 9% | < 5% | < 5% |  |  |  |
| CC1(C)[C@@H](NC(=O)c2ccc(N3CCN(CC4CCN(c5ccc6c(c5)C(=O)N(C5CCC(=O)NC5=O)C6=O)CC4)CC3)cc2)C[C@@H]1Oc1ccc(C#N)c(Cl)c1 (stereo partly drawn) | < 5% | 90% | 75% | 19% |  |  |  |
| CC1(C)[C@H](NC(=O)c2ccc(NCCCNc3ccc4c(c3)C(=O)N(C3CCC(=O)NC3=O)C4=O)cc2)C(C)(C)[C@H]1Oc1ccc(C#N)c(Cl)c1 (stereo partly drawn) | 0% | 70% | 63% | 25% |  |  |  |
| CC1(C)[C@H](NC(=O)c2ccc(NCCCCCCCCNc3ccc4c(c3)C(=O)N(C3CCC(=O)NC3=O)C4=O)cc2)C(C)(C)[C@H]1Oc1ccc(C#N)c(Cl)c1 (stereo partly drawn) | 48% | 73% | 82% | 76% |  |  |  |
| N#Cc1ccc(O[C@H]2C[C@H](NC(=O)c3ccc(N4CCN(CC5CCN(c6ccc7c(c6)C(=O)N(C6CCC(=O)NC6=O)C7=O)CC5)CC4)cc3)C2)cc1Cl (stereo partly drawn) | < 5% | 39% | 25% | 30% |  |  |  |

| Compound | Activity [1] | Activity [2] | Activity [3] | Activity [4] | concentration at 1 h [5] | concentration at 3 h [6] | concentration at 6 h [7] |
| --- | --- | --- | --- | --- | --- | --- | --- |
| CC1(C)[C@H](NC(=O)c2ccc(N3CCN(CCCCNc4cccc5c4C(=O)N(C4CCC(=O)NC4=O)C5=O)CC3)cc2)C(C)(C)[C@H]1Oc1ccc(C#N)c(Cl)c1 (stereo partly drawn) | 7% | 32% | 47% | 40% |  |  |  |
| CC1(C)[C@H](NC(=O)c2ccc(N3CCN(CCCNc4ccc5c(c4)C(=O)N(C4CCC(=O)NC4=O)C5=O)CC3)cc2)C(C)(C)[C@H]1Oc1ccc(C#N)c(Cl)c1 (stereo partly drawn) | 22% | 53% | 54% | 37% | 267 ng/mL | 254 ng/mL | 96.9 ng/mL |
| CC1(C)[C@H](NC(=O)c2ccc(N3CCN(C4CN(c5ccc6c(c5)C(=O)N(C5CCC(=O)NC5=O)C6=O)C4)CC3)cc2)C(C)(C)[C@H]1Oc1ccc(C#N)c(Cl)c1 (stereo partly drawn) | 54% | 73% | 91% | 77% |  |  |  |
| CC1(C)[C@H](NC(=O)c2ccc(N3CCN(C4CCC5(CC4)CN(c4ccc6c(c4)C(=O)N(C4CCC(=O)NC4=O)C6=O)C5)CC3)cc2)C(C)(C)[C@H]1Oc1ccc(C#N)c(Cl)c1 (stereo partly drawn) | 15% | 82% | 73% | 48% |  |  |  |
| CC1(C)[C@H](NC(=O)c2ccc(C(=O)N3CCN(C4CN(c5ccc6c(c5)C(=O)N(C5CCC(=O)NC5=O)C6=O)C4)CC3)cc2)C(C)(C)[C@H]1Oc1ccc(C#N)c(Cl)c1 (stereo partly drawn) | 71% | 83% | 95% | 83% |  |  |  |
| CC1(C)[C@H](NC(=O)c2ccc(N3CCN(CC4CCN(c5ccc6c(c5)C(=O)N(C5CCC(=O)NC5=O)C6=O)CC4)CC3)cc2)C(C)(C)[C@H]1Oc1ccc(C#N)c(C(F)(F)F)c1 (stereo partly drawn) | 22% | 90% | 87% | 45% |  |  |  |
| CC1(C)[C@H](NC(=O)c2ccc(N3CCN(CCCCNc4ccc5c(c4)C(=O)N(C4CCC(=O)NC4=O)C5=O)CC3)cc2)C(C)(C)[C@H]1Oc1ccc(C#N)c(Cl)c1 (stereo partly drawn) | 42% | 82% | 84% | 63% |  |  |  |
| CC1(C)[C@H](NC(=O)c2ccc(NCCCCCNc3cccc4c3C(=O)N(C3CCC(=O)NC3=O)C4=O)cc2)C(C)(C)[C@H]1Oc1ccc(C#N)c(Cl)c1 (stereo partly drawn) | < 5% | 38% | 36% | 9% |  |  |  |
| CC1(C)[C@H](NC(=O)c2ccc(N3CCN(CCCCCNc4ccc5c(c4)C(=O)N(C4CCC(=O)NC4=O)C5=O)CC3)cc2)C(C)(C)[C@H]1Oc1ccc(C#N)c(Cl)c1 (stereo partly drawn) | 12% | 60% | 85% | 59% |  |  |  |
| CC1(C)[C@H](NC(=O)c2ccc(NCCCCCCNc3cccc4c3C(=O)N(C3CCC(=O)NC3=O)C4=O)cc2)C(C)(C)[C@H]1Oc1ccc(C#N)c(Cl)c1 (stereo partly drawn) | 10% | 48% | 43% | 22% |  |  |  |
| CC1(C)[C@H](NC(=O)c2ccc(NCCCCCCNc3ccc4c(c3)C(=O)N(C3CCC(=O)NC3=O)C4=O)cc2)C(C)(C)[C@H]1Oc1ccc(C#N)c(Cl)c1 (stereo partly drawn) | 69% | 79% | 77% | 85% | 16.9 ng/mL | 8 ng/mL | 1.6 ng/mL |
| CC1(C)[C@H](NC(=O)c2ccc(N3CCN(CCNc4ccc5c(c4)C(=O)N(C4CCC(=O)NC4=O)C5=O)CC3)cc2)C(C)(C)[C@H]1Oc1ccc(C#N)c(Cl)c1 (stereo partly drawn) | 58% | 76% | 79% | 83% | 1240 ng/mL | 919 ng/mL | 604 ng/mL |
| CC1(C)[C@H](NC(=O)c2ccc(N3CCN(CC4CCN(c5ccc6c(c5)C(=O)N(C5CCC(=O)NC5=O)C6=O)CC4)CC3)cc2)C(C)(C)[C@H]1Oc1cnc(C#N)c(C(F)(F)F)c1 (stereo partly drawn) | 6% | 41% | 33% | 12% |  |  |  |
| CC1(C)[C@H](NC(=O)c2ccc(N3CCN(C4CC5(CCN(c6ccc7c(c6)C(=O)N(C6CCC(=O)NC6=O)C7=O)C5)C4)CC3)cc2)C(C)(C)[C@H]1Oc1ccc(C#N)c(Cl)c1 (stereo partly drawn) | 38% | 84% | 87% | 80% |  |  |  |
| CC1(C)[C@H](NC(=O)c2ccc(NCCCCNc3ccc4c(c3)C(=O)N(C3CCC(=O)NC3=O)C4=O)cc2)C(C)(C)[C@H]1Oc1ccc(C#N)c(Cl)c1 (stereo partly drawn) | 42% | 21% | 55% | 76% |  |  |  |
| CC1(C)[C@H](NC(=O)c2ccc(N3CCC4(CC3)CC(Nc3ccc5c(c3)C(=O)N(C3CCC(=O)NC3=O)C5=O)C4)cc2)C(C)(C)[C@H]1Oc1ccc(C#N)c(Cl)c1 (stereo partly drawn) | 0% | 88% | 82% | 16% |  |  |  |
